Test results as given in ChEMBL document CHEMBL4396973, “Design and development of a series of borocycles as selective, covalent kallikrein 5 inhibitors” (Bioorg Med Chem Lett, 2019).

Columns and labels:
[1] = target: T1, Neutrophil elastase (Homo sapiens, UniProt P08246); experiment: Inhibition of human neutrophil elastase using MeOSuc-AAPV-AMC as substrate incubated for 40 mins by FLINT assay
T1 sequence (P08246 whole entry): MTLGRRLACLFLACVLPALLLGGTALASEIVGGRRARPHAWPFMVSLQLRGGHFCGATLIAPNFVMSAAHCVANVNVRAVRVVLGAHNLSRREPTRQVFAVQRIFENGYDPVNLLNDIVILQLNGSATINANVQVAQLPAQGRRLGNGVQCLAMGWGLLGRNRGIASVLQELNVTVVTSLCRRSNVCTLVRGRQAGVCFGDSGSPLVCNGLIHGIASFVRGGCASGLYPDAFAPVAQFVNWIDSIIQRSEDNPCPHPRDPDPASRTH

[2] = target: T2, Kallikrein-8 (Homo sapiens, UniProt O60259); experiment: Inhibition of recombinant human C-terminal 10-His-tagged KLK8 (Gln29 to Gly260 residues) expressed in mouse NS0 cells using BOC-VPR-AMC as substrate incubated for 40 mins by FLINT assay
T2 sequence (O60259 whole entry): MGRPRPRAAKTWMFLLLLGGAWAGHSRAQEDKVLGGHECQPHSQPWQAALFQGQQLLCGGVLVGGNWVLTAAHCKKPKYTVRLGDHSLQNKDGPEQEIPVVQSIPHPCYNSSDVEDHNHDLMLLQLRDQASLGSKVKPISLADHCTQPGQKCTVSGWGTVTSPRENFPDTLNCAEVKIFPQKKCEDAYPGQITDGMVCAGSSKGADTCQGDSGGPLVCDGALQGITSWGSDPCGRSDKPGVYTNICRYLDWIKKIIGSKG

[3] = target: Prothrombin (Homo sapiens, UniProt P00734); experiment: Inhibition of human recombinant C-terminal 10-His-tagged thrombin (M1 to E622 residues) expressed in mouse NS0 cells using BOC-VPR-AMC as substrate incubated for 40 mins by FLINT assay
[4] = target: T3, Kallikrein-14 (Homo sapiens, UniProt Q9P0G3); experiment: Inhibition of recombinant human C-terminal 10-His-tagged KLK14 (Q19 to M248 residues) expressed in mouse NS0 cells using BOC-VPR-AMC as substrate incubated for 40 mins by FLINT assay
T3 sequence (Q9P0G3 whole entry): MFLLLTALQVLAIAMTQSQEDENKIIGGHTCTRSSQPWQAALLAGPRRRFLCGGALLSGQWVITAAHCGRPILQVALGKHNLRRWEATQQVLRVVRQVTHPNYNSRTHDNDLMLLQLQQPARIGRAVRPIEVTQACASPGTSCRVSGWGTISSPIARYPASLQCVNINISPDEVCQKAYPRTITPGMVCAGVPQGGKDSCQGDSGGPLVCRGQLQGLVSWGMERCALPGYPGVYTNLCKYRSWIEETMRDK

[5] = target: Urokinase-type plasminogen activator (Homo sapiens, UniProt P00749); experiment: Inhibition of recombinant human C-terminal 10-His-tagged urokinase (M1 to L431 residues) expressed in mouse NS0 cells using Z-GGR-AMC as substrate incubated for 40 mins by FLINT assay
[6] = target: T4, Suppressor of tumorigenicity 14 protein (Homo sapiens, UniProt Q9Y5Y6); experiment: Inhibition of recombinant human N-terminal Met and 6-His-tagged matriptase (G596 to V855 residues) expressed in Escherichia coli using Boc-QAR-AMC as substrate incubated for 40 mins by FLINT assay
T4 sequence (Q9Y5Y6 whole entry): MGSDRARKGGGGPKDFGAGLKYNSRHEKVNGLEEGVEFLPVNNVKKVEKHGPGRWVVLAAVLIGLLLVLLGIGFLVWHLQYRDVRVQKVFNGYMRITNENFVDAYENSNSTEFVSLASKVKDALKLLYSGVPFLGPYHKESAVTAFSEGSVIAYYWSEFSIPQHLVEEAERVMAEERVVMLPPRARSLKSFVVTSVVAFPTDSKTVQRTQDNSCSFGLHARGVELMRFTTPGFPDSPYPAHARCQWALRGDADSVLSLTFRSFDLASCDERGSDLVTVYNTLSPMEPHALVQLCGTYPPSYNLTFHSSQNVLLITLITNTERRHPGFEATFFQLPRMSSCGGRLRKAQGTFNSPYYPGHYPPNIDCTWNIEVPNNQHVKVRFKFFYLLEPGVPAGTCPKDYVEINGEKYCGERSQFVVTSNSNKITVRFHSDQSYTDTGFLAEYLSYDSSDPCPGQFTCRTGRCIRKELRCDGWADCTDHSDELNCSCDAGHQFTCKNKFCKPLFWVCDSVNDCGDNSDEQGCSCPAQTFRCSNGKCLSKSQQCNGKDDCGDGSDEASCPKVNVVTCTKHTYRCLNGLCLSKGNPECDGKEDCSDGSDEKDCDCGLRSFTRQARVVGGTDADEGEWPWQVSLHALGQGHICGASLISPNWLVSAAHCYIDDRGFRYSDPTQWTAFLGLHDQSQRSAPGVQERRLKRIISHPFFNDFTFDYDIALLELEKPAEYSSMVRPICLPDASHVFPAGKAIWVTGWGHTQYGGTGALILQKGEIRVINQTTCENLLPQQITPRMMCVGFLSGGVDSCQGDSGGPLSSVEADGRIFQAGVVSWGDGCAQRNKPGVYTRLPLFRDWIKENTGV

[7] = target: Plasma kallikrein (Homo sapiens, UniProt P03952); experiment: Inhibition of human C-terminal 6-His-tagged KLKB1 (G20-A638 residues) expressed in mouse NS0 cells using PFR-AMC as substrate incubated for 40 mins by FLINT assay
[8] = target: Kallikrein-1 (Homo sapiens, UniProt P06870); experiment: Inhibition of human recombinant N-terminal His-tagged and enterokinase cleavage site-fused KLK1 (19 to 262 residues) expressed in baculovirus infected Sf9 insect cells using R110 labelled GSK3162232A as substrate measured at 30 secs interval for 5 mins by FLINT assay
[9] = target: T5, Kallikrein-5 (Homo sapiens, UniProt Q9Y337); experiment: Inhibition of human recombinant 6His-Q-FLAG-tagged KLK5 expressed in baculovirus infected Sf9 insect cells using (Tos-Gly-Pro-Arg)2[R110].2TFA as substrate measured at 30 secs interval for 5 mins using 1 x 10'10M enzyme by FLINT assay
T5 sequence (Q9Y337 whole entry): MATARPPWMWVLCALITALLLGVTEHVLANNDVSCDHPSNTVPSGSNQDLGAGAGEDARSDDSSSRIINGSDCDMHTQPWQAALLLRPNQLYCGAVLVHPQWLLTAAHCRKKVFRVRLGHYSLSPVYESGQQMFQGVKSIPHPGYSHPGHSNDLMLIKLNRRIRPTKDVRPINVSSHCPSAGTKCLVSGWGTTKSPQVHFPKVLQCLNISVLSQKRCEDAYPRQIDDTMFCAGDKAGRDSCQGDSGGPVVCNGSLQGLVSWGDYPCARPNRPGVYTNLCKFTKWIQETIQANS

[10] = Dissociation constant, borocycle pKa of the compound; assay type: physicochemical
[11] = target: Kallikrein-7 (Homo sapiens, UniProt P49862); experiment: Inhibition of recombinant human C-terminal 10-His-tagged KLK7 (Glu23 to His252 residues) expressed in mouse NS0 cells using 5-FAM-E-A-L-Y-L-V-S-G-C(5-TAMRA) as substrate incubated for 40 mins by FLINT assay
[12] = target: Coagulation factor X (Homo sapiens, UniProt P00742); experiment: Inhibition of recombinant human C-terminal 10-His-tagged factor Xa (L24 to K488 residues) expressed in baculovirus infected Sf21 insect cells using Mca-RPKPVE-Nval-WRK(Dnp)-NH2 as substrate incubated for 40 mins by FLINT assay
[13] = target: T5, Kallikrein-5; experiment: Inhibition of human recombinant 6His-Q-FLAG-tagged KLK5 expressed in baculovirus infected Sf9 insect cells using (Tos-Gly-Pro-Arg)2[R110].2TFA as substrate measured at 30 secs interval for 5 mins by FLINT assay
Method in brief: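 Standard KLK5 assay format. Its theoretical tight-binding limit corresponds to pIC50 8.4.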

[14] = organism: Homo sapiens; experiment: Selectivity ratio of IC50 for human C-terminal 6-His-tagged KLKB1 (G20 to A638 residues) expressed in mouse NS0 cells to IC50 for human recombinant 6His-Q-FLAG-tagged KLK5 expressed in baculovirus infected Sf9 insect cells

| SMILES | IC50 [1] [µM] | IC50 [2] [µM] | IC50 [3] [µM] | IC50 [4] [µM] | IC50 [5] [µM] | IC50 [6] [µM] | IC50 [7] [µM] | IC50 [8] [µM] | IC50 [9] [µM] | pKa [10] | IC50 [11] [µM] | IC50 [12] [µM] | IC50 [13] [µM] | Ratio IC50 [14] |
| --- | --- | --- | --- | --- | --- | --- | --- | --- | --- | --- | --- | --- | --- | --- |
| N=C(N)c1ccc(C2Cc3ccc(C(F)(F)F)cc3B(O)O2)cc1OCc1cccnc1 (racemic) | > 100 | 0.0251 | 3.98 | 0.126 | 12.6 | 2 | 0.01 | 0.398 | 0.000501 | 4.54 | 39.8 | 1.58 | – | – |
| N=C(N)c1cccc(COc2ccc3c(c2)B(O)OC3)c1 | – | – | – | – | – | – | – | 158 | – | – | – | – | 12.6 | – |
| N=C(N)c1ccc(C2Cc3cc(Cl)c(F)cc3B(O)O2)cc1OCc1cccnc1 (racemic) | 1.26 | 0.251 | 2 | 0.2 | 79.4 | 15.8 | 0.2 | 3.98 to 6.31 | 0.00126 | 4.26 | > 100 | 5.01 | – | – |
| N=C(N)c1ccc(C2Cc3ccccc3B(O)O2)cc1OCc1ccccc1Cl (racemic) | 6.31 | 0.251 | 3.16 | 1.58 | 50.1 | 7.94 | 0.0501 | 0.631 | 0.00794 | – | 39.8 | 10 | 0.01 | 10 |
| N=C(N)c1ccc(OCc2ccc3c(c2)B(O)OC3)cc1 | – | – | – | – | – | – | – | 10 | – | – | – | – | 6.31 | – |
| N=C(N)c1ccc(COc2ccc3c(c2)B(O)OC3)cc1 | – | – | – | – | – | – | – | 39.8 | – | – | – | – | 39.8 | – |
| N=C(N)c1ccc(Oc2ccc3c(c2)B(O)OC3)cc1 | – | – | – | – | – | – | – | 25.1 | – | – | – | – | 50.1 | – |
| N=C(N)c1ccc(CNc2cccc3c2B(O)OC3)cc1 | – | – | – | – | – | – | – | 7.94 | – | – | – | – | 200 | – |
| N=C(N)c1ccc(C2Cc3ccc(F)cc3B(O)O2)cc1OCc1cccnc1 (racemic) | 31.6 | 0.316 | 10 | 0.316 | > 100 | 10 | 0.0794 | 3.98 | 0.00794 | 4.66 | > 100 | 63.1 | 0.00631 | 10 |
| N=C(N)c1ccc(COc2cccc3c2B(O)OC3)cc1 | – | – | – | – | – | – | – | 501 | – | – | – | – | 31.6 | – |
| N=C(N)c1ccc(C2Cc3ccccc3B(O)O2)cc1OCc1cccc(Cl)c1 (racemic) | 15.8 | 0.1 | 0.398 | 0.251 | 0.0631 | 0.0126 | 0.00501 | 1.58 | 0.00501 | – | 39.8 | 2 | 0.00794 | 10 |
| N=C(N)c1ccc(COc2ccc3c(c2)COB3O)cc1 | – | – | – | – | – | – | – | 158 | – | – | – | – | 6.31 | – |
| N=C(N)c1ccc(C2OB(O)c3ccccc32)cc1 (racemic) | – | – | – | – | – | – | – | 79.4 | – | – | – | – | 398 | – |
| N=C(N)c1cccc(C2Cc3ccccc3B(O)O2)c1 (racemic) | – | – | – | – | – | – | – | 0.501 | – | – | – | – | 3.98 | – |
| N=C(N)c1ccc(C2CCCB(O)O2)cc1 (racemic) | – | – | – | – | – | – | – | 63.1 | – | – | – | – | 39.8 | – |
| N=C(N)c1ccc(CC2OB(O)c3cc(F)ccc32)cc1OCc1cccnc1 (racemic) | 1.58 | 7.94 | 2 | 12.6 | 79.4 | 63.1 | 0.794 | 0.316 to 3.98 | 0.00158 | 4.77 | > 100 | 5.01 | 0.0126 | 10 |
